Activity calls are given as the source filed them. The calls are words filed in the database; no cut-off is given here.
Experiments:
Mesenchymal stem cells [1] = assay: Induction of adipogenesis differentiation in human Mesenchymal stem cells at 20 uM incubated for 21 days by […] staining-based microscopic analysis; assay type: functional, cell-based; conditions: time 21.0 day
[2] = biological target: T1, Peroxisome proliferator-activated receptor delta (Homo sapiens, UniProt Q03181); assay: Agonist activity at human PPARdelta transfected in COS-7 cells assessed luciferase activity measured after 24 hrs by cell based luciferase transactivation assay
T1 sequence (Q03181 whole entry): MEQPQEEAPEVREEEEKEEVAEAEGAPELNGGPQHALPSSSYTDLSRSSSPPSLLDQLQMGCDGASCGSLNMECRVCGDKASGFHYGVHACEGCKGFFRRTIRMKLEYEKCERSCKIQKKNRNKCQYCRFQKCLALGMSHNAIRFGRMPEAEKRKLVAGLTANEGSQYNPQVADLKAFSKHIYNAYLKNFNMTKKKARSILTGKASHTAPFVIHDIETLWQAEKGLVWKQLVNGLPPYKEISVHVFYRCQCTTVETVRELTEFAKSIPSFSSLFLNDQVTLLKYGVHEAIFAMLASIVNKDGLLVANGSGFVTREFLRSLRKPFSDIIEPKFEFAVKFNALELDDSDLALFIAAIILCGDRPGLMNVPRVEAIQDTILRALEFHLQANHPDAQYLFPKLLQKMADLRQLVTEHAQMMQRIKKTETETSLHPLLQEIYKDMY

Mesenchymal stem cells [3] = assay: Cytotoxicity against human Mesenchymal stem cells expressing human PPARdelta assessed as morphological changes at 50 uM by microscopy analysis; assay type: cell-based
[4] = Cytotoxicity against human HEK293T/17 cells assessed as reduction in cell viability at 10 to 100 uM measured after 24 hrs by MTT assay; assay type: cell-based; conditions: hek293t/17, 24 h, dose 10-100 µM
How it was run: (§1)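 HEK 293T/17 cultures exposed to agent for 24 h or 72 h; viability by MTT. Controls: H2O2 (toxic positive), plain medium, vehicle at 0.1% DMSO corresponding to the 100 μM dose; doses by serial dilution in medium. Quadruplicate (N = 4), mean with SD; two-tailed P versus 0 μM. Viability <70% taken as relevant to human toxicity.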

[5] = biological target: T2, Peroxisome proliferator-activated receptor alpha (Homo sapiens, UniProt Q07869); assay: Agonist activity at human PPARalpha transfected in COS-7 cells assessed luciferase activity measured after 24 hrs by cell based luciferase transactivation assay
T2 sequence (Q07869 whole entry): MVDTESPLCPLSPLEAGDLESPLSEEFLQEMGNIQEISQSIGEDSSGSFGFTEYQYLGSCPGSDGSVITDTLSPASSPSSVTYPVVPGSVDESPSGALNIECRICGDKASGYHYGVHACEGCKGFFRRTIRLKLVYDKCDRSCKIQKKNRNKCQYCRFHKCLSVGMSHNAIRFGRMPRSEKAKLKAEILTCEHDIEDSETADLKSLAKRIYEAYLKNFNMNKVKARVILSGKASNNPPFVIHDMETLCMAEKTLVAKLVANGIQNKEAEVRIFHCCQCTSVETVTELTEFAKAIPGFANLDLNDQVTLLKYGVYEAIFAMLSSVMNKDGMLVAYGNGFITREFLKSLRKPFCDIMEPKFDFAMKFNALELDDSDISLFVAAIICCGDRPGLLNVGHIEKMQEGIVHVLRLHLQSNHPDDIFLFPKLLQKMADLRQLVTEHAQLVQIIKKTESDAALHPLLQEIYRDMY
How it was run: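 Transient transfection of COS-7 cells with human PPARα, PPARγ or PPARδ plus luciferase reporter; constitutive Renilla luciferase also read. Three or more independent experiments in triplicate (N ≥ 9).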

[6] = tested on: COS-7 (Chlorocebus aethiops); assay: Cytotoxicity against COS-7 cells expressing human PPARdelta assessed as morphological changes at lower concentration by microscopy analysis; conditions: monkey
Mus musculus [7] = assay: Antiosteoporotic activity against OVX-induced bone loss C57BL/6 mouse model assessed as increase in ratio of bone volume to total volume at 10 mg/kg, po for 6 weeks by microcomputed tomography method relative to sham treated control; assay type: functional, organism-based
How it was run: (§2)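 Female C57BL/6 mice ovariectomized at 12 weeks of age; sham-operated group kept ovaries intact. After recovery, daily oral gavage of compound or vehicle for 6 weeks, sacrifice at 22 weeks of age. Distal femur trabecular structure analysed by micro-computed tomography, including bone volume/total volume, compared with sham mice; GW0742 as positive control.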

Mesenchymal stem cells [8] = assay: Induction of adipogenesis differentiation in human Mesenchymal stem cells at 1 uM incubated for 21 days by […] staining-based microscopic analysis; assay type: functional, cell-based; conditions: time 21.0 day
[9] = Glutathione reactivity at pH 7.4 assessed as compound remaining measured after 24 hrs by LC-MS/MS method; assay type: physicochemical; conditions: pH 7.4, 24 h
How it was run: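 Substrate incubated in triplicate with 10-fold excess glutathione in pH 7.4 phosphate buffer containing 50% methanol at 25 °C for up to 24 h. Substrate loss followed at several time points by LC-MS/MS, which also confirmed the structure of glutathione conjugates.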

L929 [10] = assay: Cytotoxicity against mouse L929 cells assessed as reduction in cell viability at 1 to 100 uM measured after 72 hrs; assay type: cell-based; conditions: l929, 72 h, dose 1-100 µM
Mus musculus [11] = assay: Antiosteoporotic activity against OVX-induced bone loss C57BL/6 mouse model assessed as increase in trabecular bone density at 10 mg/kg, po for 6 weeks by microcomputed tomography method relative to sham treated control; assay type: functional, organism-based; how it was run: as §2
[12] = Toxicity in OVX-induced bone loss C57BL/6 mouse model assessed as change in body weight at 10 mg/kg, po for 6 weeks; assay type: organism-based; conditions: in vivo, 1008 h
How it was run: (§3)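 OVX C57BL/6 females (surgery at 12 weeks, sham controls) dosed daily by oral gavage for 6 weeks. Gross toxicity monitored during dosing as weight, behaviour, eating and other habits versus controls.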

Mus musculus [13] = assay: Antiosteoporotic activity against OVX-induced bone loss C57BL/6 mouse model assessed as increase in microarchitectures at 10 mg/kg, po for 6 weeks by microcomputed tomography method relative to sham treated control; assay type: functional, organism-based; how it was run: as §2
Mesenchymal stem cells [14] = assay: Induction of adipogenesis differentiation in human Mesenchymal stem cells at 10 uM incubated for 21 days by […] staining-based microscopic analysis; assay type: functional, cell-based; conditions: time 21.0 day
L929 [15] = assay: Cytotoxicity against mouse L929 cells assessed as reduction in cell viability at 100 uM; assay type: cell-based; conditions: l929, 100 µM
[16] = Toxicity in OVX-induced bone loss C57BL/6 mouse model assessed as change in behaviour at 10 mg/kg, po for 6 weeks; assay type: organism-based; conditions: in vivo, 1008 h; how it was run: as §3
Mesenchymal stem cells [17] = assay: Induction of osteogenesis differentiation in human Mesenchymal stem cells at 1 uM incubated for 21 days by Alizarin Red S staining-based microscopic analysis; assay type: functional, cell-based; conditions: time 21.0 day
Mesenchymal stem cells [18] = assay: Induction of osteogenesis differentiation in human Mesenchymal stem cells at 20 uM incubated for 21 days by Alizarin Red S staining-based microscopic analysis; assay type: functional, cell-based; conditions: time 21.0 day
[19] = biological target: T3, Peroxisome proliferator-activated receptor gamma (Homo sapiens, UniProt P37231); assay: Agonist activity at human PPARgamma transfected in COS-7 cells assessed luciferase activity measured after 24 hrs by cell based luciferase transactivation assay
T3 sequence (P37231 whole entry): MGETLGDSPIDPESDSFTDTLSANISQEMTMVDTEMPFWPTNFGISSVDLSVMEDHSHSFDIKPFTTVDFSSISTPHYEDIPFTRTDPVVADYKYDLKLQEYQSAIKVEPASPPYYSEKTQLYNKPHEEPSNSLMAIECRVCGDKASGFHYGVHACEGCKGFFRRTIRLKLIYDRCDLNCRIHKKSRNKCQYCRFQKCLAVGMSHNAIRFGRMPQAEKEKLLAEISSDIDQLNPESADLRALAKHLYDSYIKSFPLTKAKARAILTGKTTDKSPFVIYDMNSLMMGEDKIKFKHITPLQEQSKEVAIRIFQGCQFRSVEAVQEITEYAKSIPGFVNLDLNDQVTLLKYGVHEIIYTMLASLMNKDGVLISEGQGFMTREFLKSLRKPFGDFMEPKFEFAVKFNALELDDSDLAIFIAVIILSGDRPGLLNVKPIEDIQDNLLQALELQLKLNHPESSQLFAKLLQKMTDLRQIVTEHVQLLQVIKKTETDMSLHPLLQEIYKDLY

Mesenchymal stem cells [20] = assay: Induction of osteogenesis differentiation in human Mesenchymal stem cells at 10 uM incubated for 21 days by Alizarin Red S staining-based microscopic analysis; assay type: functional, cell-based; conditions: time 21.0 day
[21] = Cytotoxicity against human HEK293T/17 cells assessed as reduction in cell viability at 10 to 100 uM measured after 72 hrs by MTT assay; assay type: cell-based; conditions: hek293t/17, 72 h, dose 10-100 µM; how it was run: as §1
[22] = tested on: PPARdelta (human, expressed in COS-7 cells); assay: Cell toxicity index, ratio of CT50 to EC50 for agonist activity at human PPARdelta expressed in COS-7 cells; conditions: monkey
[23] = Toxicity in OVX-induced bone loss C57BL/6 mouse model assessed as change in eating at 10 mg/kg, po for 6 weeks; assay type: organism-based; conditions: in vivo, 1008 h; how it was run: as §3
[24] = biological target: T4, Peroxisome proliferator-activated receptor alpha (Homo sapiens) (UniProt Q07869); assay: Agonist activity at human PPARalpha transfected in COS-7 cells assessed maximum luciferase activity measured after 24 hrs by cell based luciferase transactivation assay relative to gemfibrozil; conditions: filed as agonist
T4 sequence (whole entry): T2 sequence (Q07869 whole entry)
How it was run: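 Transient transfection of COS-7 cells with human PPARα, PPARγ or PPARδ plus luciferase reporter; constitutive Renilla luciferase also read. […] Three or more independent experiments in triplicate (N ≥ 9).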

[25] = Cytotoxicity against human HEK293T/17 cells assessed as reduction in cell viability incubated for 24 hrs by MTT assay; assay type: cell-based; conditions: hek293t/17, 24 h
How it was run: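 HEK 293T/17 cultures were exposed to drug for 24 h and viability was read by standard MTT. Doses came from serial dilution in medium, top dose 100 μM. Controls were medium only, a DMSO vehicle at its highest level (0.1% in medium before adding to cells), and H2O2 as a toxic control. Runs were in quadruplicate (N = 4), reported as mean with SD and compared to 0 μM by two-tailed P.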

Cc1cc(N(C)Cc2sc(-c3ccc(C(F)(F)F)cc3)nc2C)ccc1/C=C/C(=O)O
Activity (Mesenchymal stem cells [1]): inactive | EC50 [2]: 335 nM | Activity (Mesenchymal stem cells [3]): Toxic | Activity [4]: Toxic | EC50 ([5]; cos-7): Not Active | Activity [6]: Non-Toxic | Activity (Mus musculus [7]): Active | Activity (Mesenchymal stem cells [8]): inactive | Stability [9]: Stable | Activity (L929 [10]): Toxic | Activity (Mus musculus [11]): Active | Activity [12]: Toxic | Activity (Mus musculus [13]): Active | Activity (Mesenchymal stem cells [14]): inactive | Activity (L929 [15]): Non-Toxic | Activity [16]: Toxic | Activity (Mesenchymal stem cells [17]): Active | Activity (Mesenchymal stem cells [18]): Active | EC50 ([19]; cos-7): Not Active | Activity (Mesenchymal stem cells [20]): Active | Activity [21]: Toxic | selectivity ratio [22]: 250 | Activity [23]: Toxic

Cc1nc(-c2ccc(C(F)(F)F)c(F)c2)sc1CSc1ccc(/C=C/C(=O)O)cc1
Activity (Mesenchymal stem cells [1]): inactive | EC50 [2]: 134 nM | EC50 ([5]; read-out: EC50): 915 nM | Activity (Mus musculus [7]): Active | Activity (Mesenchymal stem cells [8]): inactive | Stability [9]: Stable | Activity (L929 [10]): Toxic | Activity [12]: Toxic | Activity (Mus musculus [13]): Active | Activity (Mesenchymal stem cells [14]): inactive | Activity (L929 [15]): Toxic | Activity [16]: Toxic | Emax [24]: 163% | Activity (Mesenchymal stem cells [17]): Active | Activity (Mesenchymal stem cells [18]): Active | EC50 ([19]; read-out: EC50): 1300 nM | Activity (Mesenchymal stem cells [20]): Active | Activity [21]: Toxic | selectivity ratio [22]: 1350 | Activity [23]: Toxic

Cc1cc(SCc2sc(-c3ccc(C(F)(F)F)c(F)c3)nc2C)ccc1OCC(=O)O
Activity (Mesenchymal stem cells [3]): Toxic | EC50 ([5]; read-out: EC50): 2500 nM | Activity (Mesenchymal stem cells [8]): inactive | Activity (L929 [10]): Toxic | Activity (Mus musculus [11]): Active | Activity (Mesenchymal stem cells [14]): inactive | Activity (L929 [15]): Toxic | Emax [24]: > 108% | Activity [25]: Toxic | Activity (Mesenchymal stem cells [17]): Active | EC50 ([19]; read-out: EC50): 9530 nM | Activity (Mesenchymal stem cells [20]): Active | Activity [21]: Toxic

From ChEMBL document CHEMBL5032493, “Synthesis and Evaluation of PPARδ Agonists That Promote Osteogenesis in a Human Mesenchymal Stem Cell Culture and in a Mouse Model of Human Osteoporosis” (J Med Chem, 2021)
